Laboratory results published in ChEMBL document CHEMBL3751829, “Synthesis and biological evaluation of 3-tetrazolo steroidal analogs: Novel class of 5α-reductase inhibitors” (Bioorg Med Chem, 2016).

Experiments:
Rattus norvegicus [1] = assay: Effect on organ weight in male wistar rat assessed as dorsal prostate tissue weight per 100g at 5ml/kg, po qd measured on 15th day after 24 hrs of last dose (Rvb=50.325+/-7.519 mg/100g); assay type: functional, Prostate gland
Rattus norvegicus [2] = assay: Effect on organ weight in male wistar rat assessed as vas deferens tissue weight per 100g at 5ml/kg, po qd measured on 15th day after 24 hrs of last dose (Rvb=67.613+/-3.248 mg/100g); assay type: functional
Rattus norvegicus [3] = assay: Effect on organ weight in male wistar rat assessed as adrenal tissue weight per 100g at 5ml/kg, po qd measured on 15th day after 24 hrs of last dose (Rvb=14.762 +/-0.600 mg/100g); assay type: ADME, organism-based; settings: in vivo
Rattus norvegicus [4] = assay: Effect on organ weight in male wistar rat assessed as ventral prostate tissue weight per 100g at 5ml/kg, po qd measured on 15th day after 24 hrs of last dose (Rvb=59.494+/- 4.733 mg/100g); assay type: functional, Prostate gland
Rattus norvegicus [5] = assay: Effect on organ weight in male wistar rat assessed as liver tissue weight per 100g at 5ml/kg, po qd measured on 15th day after 24 hrs of last dose (Rvb=2.994+/- 0.254 g/100g); assay type: ADME, organism-based; settings: in vivo
Rattus norvegicus [6] = assay: Effect on organ weight in male wistar rat assessed as seminal vesicles tissue weight per 100g at 5ml/kg, po qd measured on 15th day after 24 hrs of last dose (Rvb=175.439+/-12.833 mg/100g); assay type: ADME, organism-based; settings: in vivo
Rattus norvegicus [7] = assay: Effect on organ weight in male wistar rat assessed testis tissue weight per 100g at 5ml/kg, po qd measured on 15th day after 24 hrs of last dose (Rvb=1054.099+/- 55.648 mg/100g); assay type: ADME, organism-based; settings: in vivo
Rattus norvegicus [8] = assay: Increase in body weight gain in male wistar rat at 5ml/kg, po qd measured on 15th day after 24 hrs of last dose (Rvb=9.412+/-1.632g%); assay type: ADME, organism-based; settings: in vivo
Rattus norvegicus [9] = assay: Effect on organ weight in male wistar rat assessed as epididymis tissue weight per 100g at 5ml/kg, po qd measured on 15th day after 24 hrs of last dose (Rvb=187.356+/- 5.961 mg/100g); assay type: functional
Rattus norvegicus [10] = assay: Decrease in dorsal prostate organ weight in male wistar rat at 5ml/kg, po qd measured on 15th day after 24 hrs of last dose; assay type: functional, Prostate gland; design: scale not given: the % may be the effect or the level left
Rattus norvegicus [11] = assay: Decrease in epididymis organ weight in male wistar rat at 5ml/kg, po qd measured on 15th day after 24 hrs of last dose; assay type: functional; design: scale not given: the % may be the effect or the level left
[12] = Cytotoxicity against human DU145 cells by rapid colorimetric assay; assay type: functional, cell-based, DU-145
Outline: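 Antiproliferative test on DU-145 cells using the Mosmann method. Seven concentrations were tested in culture medium.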

Rattus norvegicus [13] = assay: Decrease in ventral prostate organ weight in male wistar rat at 5ml/kg, po qd measured on 15th day after 24 hrs of last dose; assay type: functional, Prostate gland; design: scale not given: the % may be the effect or the level left
[14] = target: T1, 3-oxo-5-alpha-steroid 4-dehydrogenase 2 (Homo sapiens, UniProt P31213); assay: Inhibition of human 5alpha-2 reductase expressed in HEK293 cells assessed as suppression of conversion of [3]androstenedione incubated for 30 mins by radioactivity-based HPLC analysis; assay type: cell-based
T1 sequence (P31213 whole entry): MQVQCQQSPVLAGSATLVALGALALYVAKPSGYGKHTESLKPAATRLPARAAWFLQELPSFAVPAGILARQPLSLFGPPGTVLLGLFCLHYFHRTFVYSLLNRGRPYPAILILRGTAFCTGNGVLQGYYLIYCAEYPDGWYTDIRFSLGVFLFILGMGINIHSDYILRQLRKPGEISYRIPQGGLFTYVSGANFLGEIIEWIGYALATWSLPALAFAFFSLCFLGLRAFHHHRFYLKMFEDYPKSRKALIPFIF
Outline: (§1)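 Stably transfected HEK293 lines expressing 5AR-1 (HEK-I) or 5AR-2 (HEK-II) were sonicated in saccharose/Tris/EDTA buffer. The suspension was incubated at 37 °C for 30 min with 500 nM androstenedione solution plus [3H]androstenedione and an NADP/glucose/G6PDH regenerating system. Test compounds were added in 2% DMSO. The reaction was stopped with ether; steroids were extracted and analysed by radio-HPLC.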

Rattus norvegicus [15] = assay: Toxicity in male wistar rat assessed induction of mortality at 5ml/kg, po qd measured on 15th day after 24 hrs of last dose; assay type: organism-based; settings: in vivo
Outline: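 Mature male Wistar rats, groups of 5, standard diet. Compounds suspended in 0.50% CMC sodium given orally at 5 ml/kg once daily for 14 days; controls received vehicle only. Animals weighed and killed under ether on day 15, 24 h after last dose.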

[16] = target: T2, 3-oxo-5-alpha-steroid 4-dehydrogenase 1 (Homo sapiens) (UniProt P18405); assay: Inhibition of human 5alpha-1 reductase expressed in HEK293 cells assessed as suppression of conversion of [3]androstenedione at 2 uM incubated for 30 mins by radioactivity-based HPLC analysis; assay type: cell-based
T2 sequence (whole entry): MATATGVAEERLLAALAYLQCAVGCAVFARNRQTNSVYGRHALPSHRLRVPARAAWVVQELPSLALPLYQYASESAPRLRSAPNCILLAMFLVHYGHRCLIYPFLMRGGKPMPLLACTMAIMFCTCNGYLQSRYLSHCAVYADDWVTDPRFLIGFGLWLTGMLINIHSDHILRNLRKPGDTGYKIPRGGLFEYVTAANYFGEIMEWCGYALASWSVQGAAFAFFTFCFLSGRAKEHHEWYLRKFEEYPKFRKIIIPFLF
Outline: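 Lysates of stably transfected HEK293 cells (80% confluent cells sonicated in 300 mM saccharose, 5 mM Tris–HCl, 0.1 mM EDTA). Master mix: Tris buffer, androstenedione (500 nM solution) plus tracer [3H]androstenedione, NADP/glucose/glucose-6-P-dehydrogenase regenerating system; compound added in 2% DMSO. Cell suspension mixed 1:1 with master mix, 37 °C for 30 min. Stopped with ether; steroids extracted, dried, taken up in methanol, radio-HPLC.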

Rattus norvegicus [17] = assay: Decrease in vas deferens organ weight in male wistar rat at 5ml/kg, po qd measured on 15th day after 24 hrs of last dose; assay type: functional; design: scale not given: the % may be the effect or the level left
[18] = target: T3, 3-oxo-5-alpha-steroid 4-dehydrogenase 2 (Homo sapiens) (UniProt P31213); assay: Inhibition of human 5alpha-2 reductase expressed in HEK293 cells assessed as suppression of conversion of [3]androstenedione at 10 uM incubated for 30 mins by radioactivity-based HPLC analysis; assay type: cell-based; outline: as §1
T3 sequence (whole entry): T1 sequence (P31213 whole entry)

[19] = target: T2, 3-oxo-5-alpha-steroid 4-dehydrogenase 1 (Homo sapiens); assay: Inhibition of human 5alpha-1 reductase expressed in HEK293 cells assessed as suppression of conversion of [3]androstenedione at 10 uM incubated for 30 mins by radioactivity-based HPLC analysis; assay type: cell-based; outline: as §1
[20] = target: T3, 3-oxo-5-alpha-steroid 4-dehydrogenase 2 (Homo sapiens); assay: Inhibition of human 5alpha-2 reductase expressed in HEK293 cells assessed as suppression of conversion of [3]androstenedione at 2 uM incubated for 30 mins by radioactivity-based HPLC analysis; assay type: cell-based; outline: as §1
[21] = Homo sapiens, DU-145, read-out: IC50

SMILES	Activity (Rattus norvegicus [1]) [mg]	Activity (Rattus norvegicus [2]) [mg]	Activity (Rattus norvegicus [3]) [mg]	Activity (Rattus norvegicus [4]) [mg]	Activity (Rattus norvegicus [5]) [g]	Activity (Rattus norvegicus [6]) [mg]	Activity (Rattus norvegicus [7]) [mg]	Activity (Rattus norvegicus [8]) [g%]	Activity (Rattus norvegicus [9]) [mg]	Activity (Rattus norvegicus [10]) [%]	Activity (Rattus norvegicus [11]) [%]	IC50 ([12]; du-145)	Activity (Rattus norvegicus [13]) [%]	IC50 [14] [nM]	Activity (Rattus norvegicus [15])	inhibition [16] [%]	Activity (Rattus norvegicus [17]) [%]	inhibition [18] [%]	inhibition [19] [%]	inhibition [20] [%]	also measured
C[C@]12C=CC(=O)N[C@@H]1CC[C@@H]1[C@@H]2CC[C@]2(C)[C@@H](C(=O)Nc3cc(C(F)(F)F)ccc3C(F)(F)F)CC[C@@H]12 [DUTASTERIDE]	29.211	52.802	14.208	35.858	3.209	118.275	1067.385	11.914	155.415												
C[C@]12CCC(c3nnn[nH]3)=CC1=CC[C@@H]1[C@@H]2CC[C@]2(C)C(=O)CC[C@@H]12	42.651	27.646	17.986	38.551	3.257	95.251	1090.046	18.382	119.445	15.25	36.25	Not Active	35.2	83.8	Non-toxic	38.7	59.11	100	81.1	100	
C[C@]12CCC(c3nnn[nH]3)=CC1=CC[C@@H]1[C@@H]2CC[C@@]2(C)[C@H]1CCC(=O)N2Cc1ccccc1												ND(Unstable)									
CC(C)(C)NC(=O)[C@H]1CC[C@H]2[C@@H]3CC[C@H]4NC(=O)C=C[C@]4(C)[C@H]3CC[C@]12C [FINASTERIDE]	27.519	57.843	16.575	32.866	3.5097	105.51	1058.022	8.032	160.371	45.32	14.4		44.76	40			14.45				IC50 [12, 21]: 548 µM
C[C@]12CC[C@H]3[C@@H](CC=C4C=C(c5nnn[nH]5)CC[C@@H]43)[C@@H]1CCC2=O	46.695	59.232	19.76	56.124	3.457	188.757	1350.787	21.51	180.908	7.21	3.44		5.66		Non-toxic	36.2	12.4	79.7	79.7	60.6	IC50 [12, 21]: 536 µM
C[C@]12CCC(c3nnn[nH]3)=CC1=CC[C@@H]1[C@@H]2CC[C@@]2(C)[C@H]1CCC(=O)N2CCc1nnn[nH]1												ND(Unstable)									
